Measurements from ChEMBL document CHEMBL1143104, “Identification and characterization of pyrrolidine diastereoisomers as potent functional agonists and antagonists of the human melanocortin-4 receptor” (Bioorg Med Chem Lett, 2008).
Calls of active or inactive are those of the source. No cut-off for these calls is given here.

Assays:
Melanocortin receptor 4 [1] = target: T1, Melanocortin receptor 4 (Homo sapiens, UniProt P32245); test: Displacement of [125I]NDP-MSH from human MC4 receptor expressed in HEK293 cells; type: cell-based
T1 sequence (P32245 whole entry): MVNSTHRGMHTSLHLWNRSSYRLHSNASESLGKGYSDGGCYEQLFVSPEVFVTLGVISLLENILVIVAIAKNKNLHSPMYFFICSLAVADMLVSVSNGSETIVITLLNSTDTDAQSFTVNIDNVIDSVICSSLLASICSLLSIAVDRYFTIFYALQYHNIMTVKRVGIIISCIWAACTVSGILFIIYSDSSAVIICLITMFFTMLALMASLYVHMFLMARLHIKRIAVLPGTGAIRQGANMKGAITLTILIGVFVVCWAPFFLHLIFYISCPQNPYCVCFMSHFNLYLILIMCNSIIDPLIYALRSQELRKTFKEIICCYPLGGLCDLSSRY
Summary of the method: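 HEK293 cells expressing human MC4R, radioligand competition binding with [125I]-NDP-MSH. Ki values are the average of two or more independent measurements.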

Melanocortin receptor 4 [2] = target: T1, Melanocortin receptor 4; test: Agonist activity at human MC4 receptor expressed in CHO cells assessed as accumulation of cAMP production; type: functional, cell-based
Summary of the method: (§1)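 CHO cells transfected with human MC4R were stimulated by compound and accumulated cAMP was measured by ELISA. Intrinsic activity is expressed relative to α-MSH. Representative experiments were run 2–8 times.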

Melanocortin receptor 4 [3] = target: T1, Melanocortin receptor 4; test: Intrinsic activity at human MC4 receptor expressed in CHO cells assessed as accumulation of cAMP production relative to alphaMSH; type: functional, cell-based; summary of the method: as §1
Rattus norvegicus [4] = test: Suppression of food intake in ip dosed DIO rat after 24 hrs relative to control; type: functional, organism-based
Summary of the method: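 Male DIO rats were food-deprived overnight and on the test day. They were dosed ip at 3, 10 or 30 mg/kg in sterile water, and food was returned 1 h later. Cumulative intake was measured at set intervals over 24 h and compared with vehicle-treated rats.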

Rattus norvegicus [5] = test: Reduction of body weight in po dosed DIO rat; type: functional, organism-based
Summary of the method: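 Male DIO rats, separate groups, dosed orally once daily 1 h before lights out for 7 days with vehicle, fenfluramine, or 3, 10 or 30 mg/kg test article. Body weight and spillage-corrected food intake were recorded daily and compared with vehicle-treated controls.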

Melanocortin receptor 4 [6] = target: T1, Melanocortin receptor 4; test: Antagonist activity at human MC4 receptor expressed in CHO cells assessed as inhibition of alpha-MSH-stimulated cAMP production; type: functional, cell-based
Summary of the method: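 CHO cells transfected with human MC4R were tested for dose-dependent inhibition of α-MSH-stimulated cAMP accumulation, measured by ELISA. IC50 was derived. Representative experiments were run 2–8 times.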

Rattus norvegicus [7] = test: Increase in fat loss in po dosed DIO rat after 7 days; type: functional, organism-based
Summary of the method: (§2)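 Male DIO rats in separate groups were dosed orally once daily, 1 h before lights out, for 7 days with vehicle, fenfluramine, or 3, 10 or 30 mg/kg compound. Food intake (corrected for spillage) and body weight were recorded daily. After 7 days, body composition was measured by EchoMRI and fasting glucose by glucometer, each relative to baseline. Significance was set at p < 0.05.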

Rattus norvegicus [8] = test: Suppression of food intake in DIO rat at 30 mg/kg, po relative to control; type: functional, organism-based; parameters: dose 30 mg/kg; summary of the method: as §2
Rattus norvegicus [9] = test: Decrease in fasting glucose level in DIO rat at 30 mg/kg, po after 7 days; type: functional, organism-based; parameters: dose 30 mg/kg; summary of the method: as §2
[10] = target: T2, Melanocyte-stimulating hormone receptor (Homo sapiens, UniProt Q01726); details: 10 uM
Target sequence in this assay (Q01726 whole entry, looked up): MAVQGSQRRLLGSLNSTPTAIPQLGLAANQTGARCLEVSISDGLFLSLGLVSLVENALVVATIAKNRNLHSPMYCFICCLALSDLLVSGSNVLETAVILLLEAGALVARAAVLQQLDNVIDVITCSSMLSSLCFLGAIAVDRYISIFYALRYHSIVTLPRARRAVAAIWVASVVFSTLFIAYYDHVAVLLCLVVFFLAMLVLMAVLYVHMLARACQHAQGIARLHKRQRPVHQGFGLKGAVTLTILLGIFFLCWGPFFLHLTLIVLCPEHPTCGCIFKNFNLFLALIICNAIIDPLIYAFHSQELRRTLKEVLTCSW

Rattus norvegicus [11] = test: Reduction of body weight in DIO rat at 30 mg/kg, po after 2 days; type: functional, organism-based; parameters: dose 30 mg/kg; summary of the method: as §2
Rattus norvegicus [12] = test: Effect on food intake in DIO rat assessed as inhibition of feeding at 3 mg/kg, po after 6 days; type: functional, organism-based; parameters: dose 3 mg/kg; summary of the method: as §2
Melanocortin receptor 3 = Melanocortin receptor 3 (Homo sapiens, UniProt P41968); test: Binding affinity to MC3R
Chain of Melanocortin receptor 3 (P41968 whole entry): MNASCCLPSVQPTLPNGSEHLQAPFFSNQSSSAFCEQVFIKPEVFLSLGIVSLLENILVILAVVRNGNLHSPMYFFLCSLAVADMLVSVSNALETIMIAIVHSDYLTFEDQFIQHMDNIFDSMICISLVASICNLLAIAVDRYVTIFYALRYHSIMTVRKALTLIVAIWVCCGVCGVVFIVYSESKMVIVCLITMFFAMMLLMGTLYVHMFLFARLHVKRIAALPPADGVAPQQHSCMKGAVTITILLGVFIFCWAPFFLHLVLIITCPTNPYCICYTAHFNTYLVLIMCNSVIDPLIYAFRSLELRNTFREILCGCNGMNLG

[13] = Half life in rat at 2.5 mg/kg, iv; type: ADME, organism-based; parameters: dose 2.5 mg/kg, route intravenous; details: in vivo
Summary of the method: (§3)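 Rat pharmacokinetics: single 2.5 mg/kg iv injection and separately 10 mg/kg oral gavage. Plasma CL, Vd, t1/2, AUC, Cmax, Tmax and oral bioavailability were derived. Whole-brain concentration was measured at 1 and 4 h after oral dosing and expressed as a brain/plasma ratio. Values are the average of three animals.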

[14] = Clearance in rat at 2.5 mg/kg, iv; type: ADME, organism-based; parameters: dose 2.5 mg/kg, route intravenous; details: in vivo; summary of the method: as §3
[15] = target: T2, Melanocyte-stimulating hormone receptor; test: Binding affinity to MC1R
Target sequence in this assay (Q01726 whole entry): as the sequence (Q01726 whole entry, looked up) above

[16] = AUC in rat at 2.5 mg/kg, iv; type: ADME, organism-based; parameters: dose 2.5 mg/kg, route intravenous; details: plasma; summary of the method: as §3
[17] = Ratio of drug level in brain to plasma in rat at 10 mg/kg, po after 4 hrs; type: ADME, organism-based; parameters: dose 10 mg/kg, route oral; details: read-out: BPR; summary of the method: as §3
Melanocortin receptor 5 = Melanocortin receptor 5 (Homo sapiens, UniProt P33032); test: Binding affinity to MC5R
Chain of Melanocortin receptor 5 (P33032 whole entry): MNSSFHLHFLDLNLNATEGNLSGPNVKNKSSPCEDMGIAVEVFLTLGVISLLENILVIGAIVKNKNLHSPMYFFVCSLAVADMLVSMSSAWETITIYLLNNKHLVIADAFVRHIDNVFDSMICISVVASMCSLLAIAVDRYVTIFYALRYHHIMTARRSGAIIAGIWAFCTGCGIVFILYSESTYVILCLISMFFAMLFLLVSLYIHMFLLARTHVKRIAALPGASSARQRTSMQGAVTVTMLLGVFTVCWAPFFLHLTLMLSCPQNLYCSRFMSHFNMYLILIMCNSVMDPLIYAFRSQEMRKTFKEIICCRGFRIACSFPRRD

[18] = Cmax in rat at 10 mg/kg, po; type: ADME, organism-based; parameters: dose 10 mg/kg, route oral; details: in vivo; summary of the method: as §3
[19] = Bioavailability in rat at 10 mg/kg, po; type: ADME, organism-based; details: in vivo; summary of the method: as §3
[20] = Tmax in rat at 10 mg/kg, po; type: ADME, organism-based; parameters: dose 10 mg/kg, route oral; details: in vivo; summary of the method: as §3
[21] = AUC in rat at 10 mg/kg, po; type: ADME, organism-based; parameters: dose 10 mg/kg, route oral; details: plasma; summary of the method: as §3
[22] = Drug level in rat brain at 10 mg/kg, po after 4 hrs; type: ADME, organism-based; parameters: dose 10 mg/kg, route oral; details: read-out: Drug uptake; summary of the method: as §3
[23] = Volume of distribution in rat in rat at 2.5 mg/kg, iv; type: ADME, organism-based; parameters: dose 2.5 mg/kg, route intravenous; details: in vivo; summary of the method: as §3

| SMILES | Ki (Melanocortin receptor 4 [1]) | EC50 (Melanocortin receptor 4 [2]) | Intrinsic activity (Melanocortin receptor 4 [3]) | further results |
| --- | --- | --- | --- | --- |
| CC(C)[C@H](NC(=O)CCN(C)C)c1cccc(F)c1N1CCN(C(=O)[C@@H]2CN(C(C)C)C[C@H]2c2cc(F)c(F)c(F)c2)CC1 | 250 nM |  |  |  |
| Cc1ccc(N2CCN(C(=O)[C@@H]3CN(C4CCOCC4)C[C@H]3c3ccc(Cl)cc3)CC2)c([C@@H](NC(=O)CN)C(C)C)c1 | 2 nM | 9.1 nM | 114% |  |
| Cc1ccc(N2CCN(C(=O)[C@@H]3CN(C4CCOCC4)C[C@H]3c3ccc(Cl)cc3)CC2)c([C@@H](NC(=O)[C@H](C)N)C(C)C)c1 | 1 nM | 5.2 nM | 38% |  |
| Cc1cccc([C@@H]2CN(C(C)C)C[C@H]2C(=O)N2CCN(c3c(F)cccc3[C@@H](NC(=O)CCN(C)C)C(C)C)CC2)c1 | 470 nM |  |  |  |
| CC(C)[C@H](NC(=O)CCN(C)C)c1cccc(F)c1N1CCN(C(=O)[C@@H]2CN(C(C)C)C[C@H]2c2cccc(F)c2)CC1 | 560 nM |  |  |  |
| CCNC(C)Cc1cccc(C(F)(F)F)c1 (centres undefined) |  |  |  | Activity (Rattus norvegicus [4]): Active; Activity (Rattus norvegicus [5]): Active |
| CC(C)[C@H](NC(=O)CCN(C)C)c1cccc(F)c1N1CCN(C(=O)[C@@H]2CN(C(C)C)C[C@H]2c2cc(F)cc(F)c2)CC1 | 7800 nM |  |  |  |
| Cc1ccc(N2CCN(C(=O)[C@@H]3CN(C4CCOCC4)C[C@H]3c3ccc(Cl)cc3)CC2)c([C@H](C(C)C)N(C)C)c1 | 5.3 nM |  | 35% |  |
| CC(C)[C@H](NC(=O)CCN(C)C)c1cccc(F)c1N1CCN(C(=O)[C@@H]2CN(C(C)C)C[C@H]2c2ccc(F)c(F)c2)CC1 | 290 nM |  |  |  |
| Cc1ccc(N2CCN(C(=O)[C@@H]3CNC[C@H]3c3ccc(Cl)cc3)CC2)c([C@@H](NC(=O)CCN(C)C)C(C)C)c1 | 7.2 nM | 79 nM | 72% |  |
| CC(=O)N1C[C@@H](C(=O)N2CCN(c3ccc(C)cc3[C@@H](NC(=O)CCN(C)C)C(C)C)CC2)[C@H](c2ccc(Cl)cc2)C1 | 7.6 nM | 44 nM | 100% |  |
| Cc1ccc(N2CCN(C(=O)[C@@H]3CN(C4CCOCC4)C[C@H]3c3ccc(Cl)cc3)CC2)c([C@@H](NC(=O)CCN)C(C)C)c1 | 2.2 nM | 6 nM | 107% |  |
| COc1cccc([C@@H]2CN(C(C)C)C[C@H]2C(=O)N2CCN(c3c(F)cccc3[C@@H](NC(=O)CCN(C)C)C(C)C)CC2)c1 | 3700 nM |  |  |  |
| CC(C)[C@H](NC(=O)CCN(C)C)c1cccc(F)c1N1CCN(C(=O)[C@@H]2CN(C(C)C)C[C@H]2c2ccc(Cl)cc2Cl)CC1 | 7.5 nM |  | 24% | IC50 (Melanocortin receptor 4 [6]): 560 nM |
| Cc1ccc(N2CCN(C(=O)[C@@H]3CN(C4CCOCC4)C[C@H]3c3ccc(Cl)cc3)CC2)c([C@@H](NC(=O)CCN(C)C)C(C)C)c1 (stereo in doubt; 13b-1) |  |  | 122% | Activity (Rattus norvegicus [7]): Active; Activity (Rattus norvegicus [8]): Active; Activity (Rattus norvegicus [9]): Active; inhibition [10]: 38%; Activity (Rattus norvegicus [11]): Active; Activity (Rattus norvegicus [12]): Active |
| CC(C)[C@H](NC(=O)CCN(C)C)c1cccc(F)c1N1CCN(C(=O)[C@@H]2CN(C(C)C)C[C@H]2c2ccc(F)c(Cl)c2)CC1 | 260 nM | 410 nM | 78% |  |
| CC(C)[C@H](NC(=O)CCN(C)C)c1cccc(F)c1N1CCN(C(=O)[C@@H]2CN(C(C)C)C[C@H]2c2ccc(C(F)(F)F)c(F)c2)CC1 | 51 nM | 340 nM | 47% |  |
| CNCC(=O)N[C@H](c1cc(C)ccc1N1CCN(C(=O)[C@@H]2CN(C3CCOCC3)C[C@H]2c2ccc(Cl)cc2)CC1)C(C)C | 2.1 nM | 19 nM | 84% |  |
| Cc1ccc(N2CCN(C(=O)[C@@H]3CN(C4CCOCC4)C[C@H]3c3ccc(Cl)cc3)CC2)c([C@@H](NC(=O)[C@@H](C)N)C(C)C)c1 | 7.3 nM | 17 nM | 56% |  |
| CC(C)[C@H](NC(=O)CCN(C)C)c1cccc(F)c1N1CCN(C(=O)[C@@H]2CN(C(C)C)C[C@H]2c2ccc(C(F)(F)F)cc2F)CC1 | 61 nM |  |  |  |
| CCC(=O)N1C[C@@H](C(=O)N2CCN(c3ccc(C)cc3[C@@H](NC(=O)CCN(C)C)C(C)C)CC2)[C@H](c2ccc(Cl)cc2)C1 | 4.6 nM | 27 nM | 129% |  |
| Cc1ccc(N2CCN(C(=O)[C@@H]3CN(C4CCOCC4)C[C@H]3c3ccc(Cl)cc3)CC2)c([C@@H](NC(=O)CCN(C)C)C(C)C)c1 (stereo in doubt; 13b) [listing 1 of 2 here] | 1.4 nM | 10 nM |  |  |
| CC(C)[C@H](NC(=O)CCN(C)C)c1cccc(F)c1N1CCN(C(=O)[C@@H]2CN(C(C)C)C[C@H]2c2ccc(Cl)cc2)CC1 | 5.3 nM | 20 nM | 103% |  |
| Cc1ccc(N2CCN(C(=O)[C@H]3CN(C(C)C)C[C@H]3c3ccc(Cl)cc3)CC2)c([C@@H](NC(=O)CCN(C)C)C(C)C)c1 | 90 nM |  |  |  |
| Cc1ccc(N2CCN(C(=O)[C@H]3CN(C4CCOCC4)C[C@@H]3c3ccc(Cl)cc3)CC2)c([C@@H](NC(=O)CCN(C)C)C(C)C)c1 | 4.7 nM |  | 10% | Ki (Melanocortin receptor 3): 1300 nM; half-life [13]: 11 h; clearance [14]: 82 mL/min/kg; Ki [15]: 120 nM; AUC [16]: 455 ng·h/mL; Kp at 4 h [17]: 1; IC50 (Melanocortin receptor 4 [6]): 64 nM; Ki (Melanocortin receptor 5): 530 nM; Cmax [18]: 17 ng/mL; bioavailability [19]: 14%; Tmax [20]: 2 h; AUC [21]: 161 ng·h/mL; concentration at 4 h [22]: 18 ng/g; Vd [23]: 75 L/kg |
| CC(C)[C@H](NC(=O)CCN(C)C)c1cccc(F)c1N1CCN(C(=O)[C@@H]2CN(C(C)C)C[C@H]2c2cccc(Cl)c2)CC1 | 370 nM |  |  |  |
| CC(C)[C@H](NC(=O)CCN(C)C)c1cccc(F)c1N1CCN(C(=O)[C@@H]2CN(C(C)C)C[C@H]2c2ccoc2)CC1 | 850 nM |  |  |  |
| Cc1ccc(N2CCN(C(=O)[C@@H]3CN(C4CCOCC4)C[C@H]3c3ccc(Cl)cc3)CC2)c([C@@H](NC(=O)CCN(C)C)C(C)C)c1 (stereo in doubt; 13b) [listing 2 of 2 here] |  |  | 121% |  |
| Cc1ccc(N2CCN(C(=O)[C@@H]3CN(C4CCOCC4)C[C@H]3c3ccc(Cl)cc3)CC2)c([C@@H](N)C(C)C)c1 | 12 nM |  | 36% |  |
| CC(C)[C@H](NC(=O)CCN(C)C)c1cccc(F)c1N1CCN(C(=O)[C@@H]2CN(C(C)C)C[C@H]2c2cc(F)ccc2F)CC1 | 2050 nM |  |  |  |
